Hits are enriched below; roughly 2.9% of the tested compounds scored in any of these assays.
SIRT5 inh: sirtuin-5 (human) deacylase inhibition; 330,000 tested, 1.1% active; Purified SirT5, succinyl-peptide AMC, trypsin-coupled fluorescence; inhibition, % at 15 µM; Q9NXA8; AID 652115; in the data active = inhibition above about 15%; inconclusive = no clear call, values can overlap the other calls
Target sequence (Q9NXA8 whole entry, looked up): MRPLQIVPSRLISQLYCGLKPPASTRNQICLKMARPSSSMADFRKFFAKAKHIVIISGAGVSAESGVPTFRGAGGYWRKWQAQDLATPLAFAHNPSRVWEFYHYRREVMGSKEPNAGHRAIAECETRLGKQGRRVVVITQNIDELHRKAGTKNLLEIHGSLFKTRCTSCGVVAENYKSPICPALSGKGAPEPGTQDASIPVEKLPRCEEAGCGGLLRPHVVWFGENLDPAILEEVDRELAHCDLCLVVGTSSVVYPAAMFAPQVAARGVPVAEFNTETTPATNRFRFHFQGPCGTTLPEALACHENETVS
DENV2 CPE: inhibitors of DENV2 cytopathic effect; 350,000 tested, 1.7% active; DENV2-infected cells, cytopathic effect rescue, plate reader; CPE inhibition, % at 9.99 µM; in the data active = CPE inhibition above about 20%, passing the limit was not always enough; inconclusive = no clear call, values can overlap the other calls; tested in BHK-21 cells
E-sel inducer: induces E-selectin expression in human endothelial cells; AID 686992; HUVEC E-selectin immunofluorescence imaging; normalized: neutral wells 0, TNF-alpha wells 100; P16581; 260,000 tested, 0.37% active; activation, % at 7.58 µM;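 active = mean E-selectin-positive cell signal at least 10% of the positive control, reached in at least 60% of replicates, without over 20% cell loss; inconclusive = no rule given, readout overlaps actives, possibly toxicity-flagged; inactive = the rest, including those meeting only one limit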
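System: HUVEC / Compound: single concentration / Signal: immunofluorescence imaging / Read-out: percent E-selectin-positive cells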
Of the large screens only hits and unclear results are named; the others gave an inactive call; ! = not active in a repeat.

CCOC(=O)c1nn(-c2ccc(Cl)cc2)cc1O	none
CCOC(=O)c1ccc(S(=O)(=O)N2CCN(C(=O)c3cc4ccccc4o3)CC2)cc1	DENV2 CPE inconclusive
Cc1cccc(C)c1-c1ccc(CN2C(CC(C)C)C(=O)N(Cc3cn(CC4CCCCC4)nn3)CCS2(=O)=O)cc1 (centres undefined)	none
O=C(Nc1cccc(C(=O)O)c1)/C(=C/c1ccc2c(c1)OCO2)NC(=O)c1cccc(Br)c1	none (no result: E-sel inducer)
CCOC(=O)/C=C/c1ccc2oc3ccccc3c(=O)c2c1	none
COc1ccc(C#Cc2ccc3c(c2)O[C@@H](CN(C)S(=O)(=O)c2ccccc2F)[C@H](C)CN([C@@H](C)CO)S3(=O)=O)cc1	none
CN1C(=O)c2cc(NC(=O)C3CCCC3)ccc2OC[C@@H]2O[C@H](CC(=O)NCCc3ccncc3)CC[C@@H]21	none
Cc1cccc(OCC(=O)Nc2ccncc2)c1C	SIRT5 inh 15.3 (no result: E-sel inducer)
O=S(=O)(Cc1ccccc1)N1CC2(C1)[C@H](c1ccccc1)[C@@H](CO)N2CC1CCOCC1	DENV2 CPE 27
CCN(CC)Cc1c(O)ccc2c1O/C(=C\C=C\c1ccccc1)C2=O	none
COC(=O)[C@H](Cc1ccccc1)NCCCn1cnc(C(=O)Nc2ccc(C)c(C)c2)n1	none
COc1ccc2c3c([nH]c2c1)[C@@H](CO)N(C(=O)NC(C)C)CC31CN(C(=O)NC(C)C)C1	DENV2 CPE 46.9
C[C@@H]1CN([C@H](C)CO)C(=O)c2cc(NC(=O)Cn3cnnn3)ccc2O[C@H]1CN(C)Cc1ccc(-c2ccccc2)cc1	none
COC(=O)c1[nH]c2ccccc2c1NC(=O)/C=C/c1ccc2c(c1)OCO2	DENV2 CPE 38
COc1ccc(S(=O)(=O)N(C)C[C@H]2Oc3cc(C#CC4CCCC4)ccc3S(=O)(=O)N([C@@H](C)CO)C[C@@H]2C)cc1	SIRT5 inh 24.6
Cn1c(=O)c2c(nc(N/N=C3\CCCc4ccccc43)n2Cc2ccc(F)cc2)n(C)c1=O	none (no result: SIRT5 inh, DENV2 CPE)
CCN(C[C@H]1N[C@@H](CO)[C@@H]1c1ccccc1)C(=O)c1ccncc1	none
CCOc1ccc(CNC(=O)C2Cc3cc(S(=O)(=O)N4CCCC4)ccc3N2C(C)=O)cc1 (centres undefined)	none (no result: E-sel inducer)
CC(C)C#Cc1ccc2c(c1)O[C@@H](CN(C)S(=O)(=O)c1cn(C)cn1)[C@@H](C)CN([C@@H](C)CO)S2(=O)=O	none
C[C@H]1CCCCO[C@H](CN(C)C(=O)Cc2ccccc2)[C@@H](C)CN([C@@H](C)CO)C(=O)c2cc(NS(=O)(=O)c3ccc(Cl)cc3)ccc2O1	DENV2 CPE 28
CN(CCc1ccccn1)C(=O)CCC1CCCN(C(=O)c2cccc(N(C)C)c2)C1 (centres undefined)	DENV2 CPE 34.6 (no result: E-sel inducer)
COCC(=O)N1CCCCN2[C@@H](CO)[C@H](c3ccc(C#Cc4ccccc4)cc3)[C@@H]2C1	none
O=C(c1ccc(F)cc1)N1CCCCN2[C@H](C1)[C@H](c1ccc(C#CC3(O)CCCC3)cc1)[C@@H]2CO	DENV2 CPE 42
O=C(C[C@@H]1CC[C@H]2[C@@H](COC[C@H](O)CN2C(=O)Nc2ccc(Cl)cc2)O1)NCc1ccncn1	none
C[C@H]1CN([C@@H](C)CO)C(=O)CCCn2nncc2CO[C@H]1CN(C)Cc1cccnc1	DENV2 CPE inconclusive
Cn1c(SCC(=O)O)nnc1-c1ccc(NC(=O)c2ccc(Cl)c(Cl)c2)cc1	SIRT5 inh 16.4 (no result: E-sel inducer)
COc1ccc(CNc2ncnc3c2[nH]c2cc(OC)c(OC)cc23)cc1	E-sel inducer 66.9 (no result: SIRT5 inh)
COc1ccc(S(=O)(=O)Nc2ccc3c(c2)C(=O)N([C@@H](C)CO)C[C@H](C)[C@@H](CN(C)C(=O)CCCN(C)C)OCCCC[C@H](C)O3)cc1	none
CC(C)c1ccc(NC(=O)CCCN2C(=O)NC(C)(C)C2=O)cc1	none
O=C(C[C@H]1CC[C@@H]2[C@H](COC[C@H](O)CN2Cc2cccc(Cl)c2)O1)N1CCOCC1	none
CC(C)(C)NC[C@@H](O)COc1cccc2c1CCCC2=O	DENV2 CPE 31
Cc1nn(CCc2nc(-c3ccco3)cs2)c2[nH]c(=O)cc(C(F)(F)F)c12	SIRT5 inh 16 (no result: E-sel inducer)
CC(C)(C)OC(=O)NOCC(=O)N(Cc1ccccc1)CC(O)COc1ccccc1 (centres undefined)	DENV2 CPE inconclusive
C[C@H](CO)N1C[C@H](C)[C@H](CN(C)S(=O)(=O)c2ccc(F)cc2)Oc2ncc(-c3cccc(F)c3)cc2C1=O	none
O=C(NCc1ccccn1)[C@@H]1C[C@H]1[C@@H](NP(=O)(c1ccccc1)c1ccccc1)c1ccccc1	none (no result: SIRT5 inh)
C[C@@H]1CN([C@H](C)CO)C(=O)c2ccccc2-c2ccccc2CO[C@@H]1CN(C)C(=O)[C@H]1CCCN1C	DENV2 CPE 79
C=CCN1Cc2ccccc2[C@@H]2OC(c3ccc(OCCCO)cc3)=N[C@]2(Cc2ccccc2)C1=O	none (no result: E-sel inducer)
CCOC(=O)c1ccc(-n2c(CCC(=O)O)ccc2-c2cccs2)cc1	none (no result: E-sel inducer)
CCCC(=O)N1CC2(C1)CN(C(=O)C1CCCC1)[C@@H](CO)c1[nH]c3cc(OC)ccc3c12	none
O=C(CN1CCN(Cc2ccccc2)C1=O)NCCCN1CCOCC1	DENV2 CPE inconclusive
C=CC[C@H](CC(=O)OC(C)(C)C)C(=O)OC[C@H]1CCCN1C(=O)[C@@H](CC=C)CC(=O)N(CCO)Cc1ccccc1	none (no result: SIRT5 inh, DENV2 CPE)
O=C(CSc1nnc2ccccn12)N1CCOCC1	none (no result: E-sel inducer)
O=C(c1ccc(NS(=O)(=O)c2ccc(F)cc2)cc1)N1CCCCC1	none
CCCCN1C(=O)C(=O)N(CC(=O)N2N=C3/C(=C/c4ccco4)CCCC3C2c2ccco2)C1=O (centres undefined)	none
CCOc1[nH]n(-c2ccc(Cl)cc2)c(=O)c1C=NCc1cccnc1	none (no result: E-sel inducer)
CN(C)CC(=O)N1[C@H](CO)[C@@H](c2ccccc2)C12CN(CC1CCOCC1)C2	DENV2 CPE 20
CCN1CCN(C(=O)c2cc3ccc(OC)cc3[nH]2)CC1	none
Cc1cc(C)n2nc(C(=O)N/N=C/c3c4ccccc4cc4ccccc34)nc2n1	none (no result: E-sel inducer)
CCOC(=O)N1CCC(NC(=O)CN2C(=O)CSc3ncccc32)CC1	none (no result: SIRT5 inh, E-sel inducer)
CO[C@@H]1CN(C)C(=O)c2ccc(NC(=O)Nc3cc(F)ccc3F)cc2OC[C@@H](C)N(C(=O)c2ccccn2)C[C@H]1C	DENV2 CPE 87 (no result: SIRT5 inh)
O=C(CCSCc1ccccc1Cl)NC1CCCC1	none (no result: SIRT5 inh, DENV2 CPE)
Cc1ccc(N2CC(C(=O)Nc3ccc4c(c3)OCCO4)CC2=O)cc1C (centres undefined)	none (no result: E-sel inducer)
Cc1noc(C)c1NC(=O)Nc1ccc2c(c1)C(=O)N([C@@H](C)CO)C[C@H](C)[C@H](CN(C)Cc1ccc3c(c1)OCO3)OCCCC[C@H](C)O2	none (no result: SIRT5 inh)

From PubChem
